{
  "source": "paper PMC9358981",
  "about": "(Journal of pharmacological and toxicological methods, 2021)",
  "key": {"human S2R": {"target": "human S2R (Homo sapiens, UniProt Q5BJF2)", "sequence (Q5BJF2 whole entry)": "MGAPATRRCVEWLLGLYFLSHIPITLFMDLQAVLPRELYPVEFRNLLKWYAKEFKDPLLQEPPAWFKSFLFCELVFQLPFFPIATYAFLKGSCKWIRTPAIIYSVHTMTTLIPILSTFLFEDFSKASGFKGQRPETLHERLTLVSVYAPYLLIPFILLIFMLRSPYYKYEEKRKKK", "test": "Radioligand competition binding with [3H]-DTG at the S2R", "settings": "for Pseudo-Hill slope at the S2R: competition with [3H]-DTG"}, "MN9D cells": {"test_system": "MN9D cells", "test": "BDNF secretion via in situ ELISA", "format": "cell-based", "settings": "for Stimulation of BDNF secretion (in words) / Efficacy of BDNF secretion: 10 μM, MN9D cells; for Efficacy of BDNF secretion: normalized to the maximal response of 10 μM 4-PPBP"}, "human S1R": {"target": "human S1R (Homo sapiens, UniProt Q99720)", "sequence (Q99720 whole entry)": "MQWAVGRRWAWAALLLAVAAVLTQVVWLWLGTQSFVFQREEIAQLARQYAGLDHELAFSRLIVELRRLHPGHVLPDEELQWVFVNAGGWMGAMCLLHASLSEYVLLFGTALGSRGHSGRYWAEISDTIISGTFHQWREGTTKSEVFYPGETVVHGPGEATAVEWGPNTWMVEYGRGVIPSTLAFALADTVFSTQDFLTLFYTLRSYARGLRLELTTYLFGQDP", "test": "Radioligand competition binding with [3H]-", "settings": "for S2R/S1R ratio (Ki S2R / Ki S1R): selectivity for S1R over S2R, fold; for Pseudo-Hill slope at the S1R: competition with [3H]-(+)-pentazocine"}, "PC-6-15 cells": {"test_system": "PC-6-15 cells", "test": "NGF induced neurite sprouting", "format": "cell-based, rat", "settings": "for Effect on neurite sprouting, ligand alone / Potentiation of NGF induced neurite sprouting: 24 hours; for Effect on neurite sprouting, ligand alone: 0.5% serum; for Potentiation of NGF induced neurite sprouting: co-treated with 0.3 ng/mL NGF", "outline": "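PC12-derived PC-6-15 cells overexpressing trkA, kept in RPMI1640 with 10% horse serum, 5% FBS and 0.1 mg/mL G418. Plated on type I collagen in 0.5% serum medium. Treated 24 hours in duplicate with vehicle (DMSO 1:1000 v/v), test compound, NGF (0.3–100 ng/mL concentration-response), or test compound plus 0.3 ng/mL NGF. Neurite length/cell was total traced neurite length divided by total cell count.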"}, "MCF7-hS1R cells": {"test_system": "MCF7-hS1R cells", "test": "Bradykinin", "format": "cell-based, human", "settings": "pre-treatment with sigma ligand"}, "[1]": {"settings": "read-out: S1R affinity (Ki), displacement of 0.5 nM [3H]-(+)-pentazocine, MCF-7-S1R, mean ± SEM"}, "[2]": {"settings": "15 nM BD1063, Fractional Occupancy = [ligand]/([ligand]+Ki)"}},
  "note": "Entries after “also recorded” stand apart in the source; their conditions may differ. Like-named read-outs stand apart in the source and are kept apart here.",
  "data": [
    {"molecule": "CCC(C(=O)OCCOCCN(CC)CC)c1ccccc1", "note": "(stereo not drawn) [Butamirate]", "values": [
      {"measurement": "Ki", "setting": "human S2R", "value": "214 ± 41", "unit": "nM"},
      {"measurement": "Stimulation of BDNF secretion (in words)", "setting": "MN9D cells", "value": "completely abolished the BDNF secretion activity"},
      {"measurement": "Ki", "setting": "human S1R", "value": "17.2 ± 1.7", "unit": "nM"}
    ]},
    {"molecule": "CCN(CC)CCOCCOC(=O)C1(c2ccccc2)CCCC1", "note": "[Carbetapentane]", "values": [
      {"measurement": "Effect on neurite sprouting, ligand alone", "setting": "PC-6-15 cells", "value": "none of them had any effect"},
      {"measurement": "Potentiation of NGF induced neurite sprouting", "setting": "PC-6-15 cells", "value": "none of them had any effect"},
      {"measurement": "Ki", "setting": "human S2R", "value": "55.7 ± 3.8", "unit": "nM"},
      {"measurement": "Efficacy of BDNF secretion", "setting": "MN9D cells; 24 hrs, mean ± SEM", "value": "0.73 ± 0.05"},
      {"measurement": "Ki", "setting": "human S1R", "value": "19.8 ± 2.3", "unit": "nM"},
      {"measurement": "S2R/S1R ratio (Ki S2R / Ki S1R)", "setting": "human S1R", "value": 3}
    ]},
    {"molecule": "CCCN(CCC)CCc1ccc(OC)c(OCCc2ccccc2)c1", "note": "[NE-100]", "values": [
      {"measurement": "Pseudo-Hill slope at the S2R", "setting": "human S2R", "value": "near unity"},
      {"measurement": "Effect of sigma ligand on the bradykinin calcium response", "setting": "MCF7-hS1R cells", "value": "no significant potentiation or suppression"},
      {"measurement": "Pseudo-Hill slope at the S1R", "setting": "human S1R", "value": "−3.1"}
    ]},
    {"molecule": "CCCCOCCOC(=O)C(c1ccccc1)N(CC)CC", "note": "(stereo not drawn) [Cas# 1796909-31-3, 2-Butoxyethyl 2-(diethylamino)-2-phenylacetate]", "values": [
      {"measurement": "Stimulation of BDNF secretion (in words)", "setting": "MN9D cells", "value": "BDNF secreting activity"}
    ]},
    {"molecule": "COc1cc2c(cc1OC)C(=O)C(CC1CCN(Cc3ccccc3)CC1)C2", "note": "(stereo not drawn) [Donepezil]", "values": [
      {"measurement": "Stimulation of BDNF secretion (in words)", "setting": "MN9D cells", "value": "BDNF secreting activity"}
    ]},
    {"molecule": "CCN(CC)CCOCCOC(=O)C(CC)(CC)c1ccccc1", "note": "[Oxeladin]", "values": [
      {"measurement": "Ki", "setting": "human S2R", "value": "148 ± 64", "unit": "nM"},
      {"measurement": "Ki", "setting": "human S1R", "value": "25 ± 4.3", "unit": "nM"}
    ]},
    {"molecule": "c1ccc(CCCCN2CCC(c3ccccc3)CC2)cc1", "note": "[4-PPBP]", "values": [
      {"measurement": "Effect on neurite sprouting, ligand alone", "setting": "PC-6-15 cells", "value": "unable to stimulate neurite sprouting"},
      {"measurement": "Potentiation of NGF induced neurite sprouting", "setting": "PC-6-15 cells", "value": "neither 4-PPBP or promethazine enhanced NGF induced sprouting; also recorded: nor did it potentiate NGF induced sprouting"},
      {"measurement": "Pseudo-Hill slope at the S2R", "setting": "human S2R", "value": "near unity"},
      {"measurement": "Secreted BDNF at maximal stimulation", "setting": "MN9D cells; 10 μM 4-PPBP, 24 hrs, mean ± SEM, n = 3–10, baseline 75.4 ± 6.9", "value": "128.6 ± 12.8", "unit": "pg/mL"},
      {"measurement": "Efficacy of BDNF secretion", "setting": "MN9D cells; 24 hrs, mean ± SEM", "value": 1},
      {"measurement": "Stimulation of BDNF secretion (in words)", "setting": "MN9D cells", "value": "robust BDNF secretion response"},
      {"measurement": "Effect of sigma ligand on the bradykinin calcium response", "setting": "MCF7-hS1R cells", "value": "no significant potentiation or suppression"},
      {"measurement": "Pseudo-Hill slope at the S1R", "setting": "human S1R", "value": "−3.1"}
    ]},
    {"molecule": "CC(CN1c2ccccc2Sc2ccccc21)N(C)C", "note": "(stereo not drawn) [Promethazine]", "values": [
      {"measurement": "Potentiation of NGF induced neurite sprouting", "setting": "PC-6-15 cells", "value": "neither 4-PPBP or promethazine enhanced NGF induced sprouting"},
      {"measurement": "Emax at 10 µM", "setting": "MN9D cells; MN9D, read-out: Efficacy for BDNF secretion, % of the maximum response", "value": 103, "unit": "%"}
    ]},
    {"molecule": "CCC(C/C=C/c1ccccc1)(c1ccccc1)N(C)CC1CC1", "note": "(single isomer, unassigned; (+)) [(+)-Igmesine]", "values": [
      {"measurement": "Efficacy of BDNF secretion", "setting": "MN9D cells; 24 hrs, mean ± SEM", "value": "0.42 ± 0.03"},
      {"measurement": "Stimulation of BDNF secretion (in words)", "setting": "MN9D cells", "value": "BDNF secreting activity"},
      {"measurement": "Reversal of the BDNF response by S1R-selective concentration of BD1063", "setting": "MN9D cells; compound 10 μM + 15 nM BD1063, MN9D cells", "value": "could be reversed"},
      {"measurement": "Ki", "setting": "human S1R; [1]", "value": "9.2 ± 2.2", "unit": "nM"},
      {"measurement": "S2R/S1R ratio (Ki S2R / Ki S1R)", "setting": "human S1R", "value": 18}
    ]},
    {"molecule": "COCCCC/C(=N\\OCCN)c1ccc(C(F)(F)F)cc1", "note": "[fluvoxamine]", "values": [
      {"measurement": "Effect on neurite sprouting, ligand alone", "setting": "PC-6-15 cells", "value": "none of them had any effect"},
      {"measurement": "Potentiation of NGF induced neurite sprouting", "setting": "PC-6-15 cells", "value": "none of them had any effect"}
    ]},
    {"molecule": "(+)-SKF10047", "values": [
      {"measurement": "Effect of sigma ligand on the bradykinin calcium response", "setting": "MCF7-hS1R cells", "value": "no significant potentiation or suppression"}
    ]},
    {"molecule": "CN1CCN(CCc2ccc(Cl)c(Cl)c2)CC1", "note": "[BD1063]", "values": [
      {"measurement": "Calculated S2R occupancy", "setting": "human S2R; [2]", "value": 7, "unit": "%"},
      {"measurement": "Pseudo-Hill slope at the S2R", "setting": "human S2R", "value": "near unity"},
      {"measurement": "Effect of sigma ligand on the bradykinin calcium response", "setting": "MCF7-hS1R cells", "value": "no significant potentiation or suppression"},
      {"measurement": "Calculated S1R occupancy", "setting": "human S1R; [2]", "value": 74, "unit": "%"},
      {"measurement": "Pseudo-Hill slope at the S1R", "setting": "human S1R", "value": "equal to unity"},
      {"measurement": "Ki", "setting": "human S1R; [1]", "value": "5.6 ± 0.5", "unit": "nM"},
      {"measurement": "S2R/S1R ratio (Ki S2R / Ki S1R)", "setting": "human S1R", "value": 38}
    ]},
    {"molecule": "O=C(OCCN1CCOCC1)C1(c2ccccc2)CCCCC1", "note": "[PRE-084]", "values": [
      {"measurement": "Effect on neurite sprouting, ligand alone", "setting": "PC-6-15 cells", "value": "none of them had any effect"},
      {"measurement": "Potentiation of NGF induced neurite sprouting", "setting": "PC-6-15 cells", "value": "none of them had any effect"},
      {"measurement": "Pseudo-Hill slope at the S2R", "setting": "human S2R", "value": "near unity"},
      {"measurement": "Stimulation of BDNF secretion (in words)", "setting": "MN9D cells", "value": "no effect; also recorded: failed to stimulate BDNF secretion; also recorded: no activity"},
      {"measurement": "Effect of sigma ligand on the bradykinin calcium response", "setting": "MCF7-hS1R cells", "value": "no significant potentiation or suppression"},
      {"measurement": "Pseudo-Hill slope at the S1R", "setting": "human S1R", "value": "−0.98"}
    ]},
    {"molecule": "NGF: nerve growth factor (βNGF, EMD Millipore) (protein, UniProt P01139 122-241, looked up, beta-NGF) Beta-nerve growth factor: SSTHPVFHMGEFSVCDSVSVWVGDKTTATDIKGKEVTVLAEVNINNSVFRQYFFETKCRASNPVESGCRGIDSKHWNSYCTTTHTFVKALTTDEKQAAWRFIRIDTACVCVLSRKATRRG", "values": [
      {"measurement": "Lowest concentration tested that induced neurite sprouting", "setting": "PC-6-15 cells; 0.3 to 100 ng/mL tested", "value": 0.3, "unit": "ng/mL"}
    ]}
  ]
}
